Reference: ChEMBL document CHEMBL3351508, “Second-generation antibacterial benzimidazole ureas: discovery of a preclinical candidate with reduced metabolic liability” (J Med Chem, 2014)
Converted amounts (≈) assume the structure as drawn.

Legend:
Staphylococcus aureus [1] = assay: Antibacterial activity against Staphylococcus aureus ATCC 29213 by CLSI method in presence of human 50% serum; format: functional
Procedure, shortened: (§1)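 Broth microdilution MIC in liquid medium following CLSI methods, with ATCC strains. Each run was accepted only if comparator antibiotics fell within their recommended quality-control ranges for the appropriate ATCC strain.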

Haemophilus influenzae = assay: Antibacterial activity against Haemophilus influenzae ATCC 49247 by CLSI method; format: functional; procedure, shortened: as §1
Enterococcus faecalis = assay: Antibacterial activity against Enterococcus faecalis ATCC 29212 by CLSI method; format: functional; procedure, shortened: as §1
Staphylococcus aureus [2] = assay: Antibacterial activity against Staphylococcus aureus ATCC 29213 by CLSI method; format: functional; procedure, shortened: as §1
Streptococcus pneumoniae = assay: Antibacterial activity against Streptococcus pneumoniae ATCC 10015 by CLSI method; format: functional; procedure, shortened: as §1
DNA gyrase = DNA gyrase (Escherichia coli, UniProt P0AES4+P0AES6); assay: Inhibition of […] Escherichia coli DNA gyrase A2B2 using pBR322 plasmid DNA as substrate by coupled enzyme reaction assay; format: protein-complex assay
Enterococcus faecium = assay: Antibacterial activity against Enterococcus faecium ATCC 49624 by CLSI method; format: functional; procedure, shortened: as §1
Rattus norvegicus = assay: Dose normalized AUC in rat at 30 mg/kg, po; format: ADME, organism-based; set-up: dose 30 mg/kg, route oral; conditions: in vivo

Row | Structure (SMILES) | MIC (Staphylococcus aureus [1]) [µg/mL] | MIC (Haemophilus influenzae) [µg/mL] | MIC (Enterococcus faecalis) [µg/mL] | MIC (Staphylococcus aureus [2]) [µg/mL] | MIC (Streptococcus pneumoniae) [µg/mL] | Ki (DNA gyrase) [nM] | MIC (Enterococcus faecium) [µg/mL] | AUC/dose (Rattus norvegicus) [microg.hr/mL per mg/kg]
1 | CCNC(=O)Nc1nc2cc(-c3cccnc3)cc(-c3ncccc3F)c2[nH]1 | 1 | 1 (≈ 2.66 µM) | 0.016 (≈ 0.0425 µM) | 0.031 (≈ 0.0824 µM) | ≤ 0.008 | 6 |  | 
2 | NC(=O)Nc1nc2cc(-c3cncc(F)c3)cc(-c3ncccn3)c2[nH]1 | > 8 |  |  | > 8 |  |  |  | 
3 | CCCC(=O)Nc1nc2cc(-c3cncc(F)c3)cc(-c3ncccn3)c2[nH]1 | > 8 |  |  | > 8 |  |  |  | 
4 | CNCC(=O)Nc1nc2cc(-c3cncc(F)c3)cc(-c3ncccn3)c2[nH]1 | > 8 |  | > 8 | > 8 | > 8 |  | > 8 | 
5 | CCOC(=O)Nc1nc2cc(-c3cncc(F)c3)cc(-c3ncccn3)c2[nH]1 | > 8 |  | 0.016 (≈ 0.0423 µM) | 0.016 (≈ 0.0423 µM) | 0.008 (≈ 0.0211 µM) |  | 0.016 (≈ 0.0423 µM) | 
6 | COCC(=O)Nc1nc2cc(-c3cncc(F)c3)cc(-c3ncccn3)c2[nH]1 | 8 |  | 0.032 (≈ 0.0846 µM) | 0.064 (≈ 0.169 µM) | 0.032 (≈ 0.0846 µM) |  | 0.032 (≈ 0.0846 µM) | 
7 | CCNC(=O)Nc1nc2cc(-c3cccnc3)c(F)c(-n3cccn3)c2[nH]1 | 2 |  | 0.063 (≈ 0.172 µM) | 0.25 (≈ 0.684 µM) | 0.032 (≈ 0.0876 µM) |  |  | 10.8
8 | CCNC(=O)Nc1nc2cc(-c3ccc(CN4CCOCC4)nc3)c(F)c(-n3cccn3)c2[nH]1 | 1 |  | 0.125 (≈ 0.269 µM) | 0.25 (≈ 0.538 µM) | 0.016 (≈ 0.0344 µM) |  | 0.5 (≈ 1.08 µM) | 13.8
9 | CCNC(=O)Nc1nc2cc(-c3ccc(CN4CCOCC4)nc3)c(F)c(-n3cc(C)cn3)c2[nH]1 | 0.5 |  | 0.063 (≈ 0.132 µM) | 0.063 (≈ 0.132 µM) | 0.016 (≈ 0.0334 µM) |  | 0.25 (≈ 0.522 µM) | 1.9
10 | CCNC(=O)Nc1nc2cc(-c3cc(C)n(Cc4ccccn4)c(=O)c3)c(F)c(-n3cc(C)cn3)c2[nH]1 | 0.125 |  | 0.016 (≈ 0.032 µM) | 0.016 (≈ 0.032 µM) | 0.008 (≈ 0.016 µM) |  | 0.032 (≈ 0.0639 µM) | 0.2
11 | CCNC(=O)Nc1nc2cc(-c3ccc(C(C)O)nc3)c(F)c(-n3cccn3)c2[nH]1 (stereo not drawn) | 3 |  | 0.125 (≈ 0.305 µM) | 0.125 (≈ 0.305 µM) | 0.032 (≈ 0.0782 µM) |  | 0.5 (≈ 1.22 µM) | 
12 | CCNC(=O)Nc1nc2cc(-c3ccc(C(O)CC)nc3)c(F)c(-n3cccn3)c2[nH]1 (stereo not drawn) | 2 |  | 0.125 (≈ 0.295 µM) | 0.063 (≈ 0.149 µM) | 0.032 (≈ 0.0756 µM) |  | 0.25 (≈ 0.59 µM) | 7.2
13 | CCNC(=O)Nc1nc2cc(-c3ccc([C@@H](O)CC)nc3)c(F)c(-n3cccn3)c2[nH]1 | 1 |  | 0.063 (≈ 0.149 µM) | 0.063 (≈ 0.149 µM) | 0.016 (≈ 0.0378 µM) |  | 0.5 (≈ 1.18 µM) | 8.4
14 | CCNC(=O)Nc1nc2cc(-c3ccc([C@H](O)CC)nc3)c(F)c(-n3cccn3)c2[nH]1 | 4 |  | 0.063 (≈ 0.149 µM) | 0.25 (≈ 0.59 µM) | 0.063 (≈ 0.149 µM) |  | 0.25 (≈ 0.59 µM) | 
15 | CCNC(=O)Nc1nc2cc(-c3cnc(C(C)(C)O)nc3)cc([C@H]3CCCO3)c2[nH]1 | 0.25 |  | 0.063 (≈ 0.153 µM) | 0.125 (≈ 0.305 µM) | 0.032 (≈ 0.078 µM) |  | 0.5 (≈ 1.22 µM) | 4.3
16 | CCNC(=O)Nc1nc2cc(-c3cnc(C(C)(C)O)nc3)cc([C@@H]3CCCO3)c2[nH]1 | 2 |  | 1 (≈ 2.44 µM) | 1 (≈ 2.44 µM) | 0.5 (≈ 1.22 µM) |  | 2 (≈ 4.87 µM) | 
17 | CCNC(=O)Nc1nc2cc(-c3cnc(C(C)(C)O)nc3)c(F)c([C@@H]3CCCO3)c2[nH]1 | 4 |  | 0.5 (≈ 1.17 µM) | 0.5 (≈ 1.17 µM) | 0.25 (≈ 0.583 µM) |  | 2 (≈ 4.67 µM) | 
18 | CCNC(=O)Nc1nc2c(-n3cccn3)cc(-c3cccnc3)cc2[nH]1 | 4 |  | 0.063 (≈ 0.181 µM) | 0.25 (≈ 0.72 µM) | 0.016 (≈ 0.0461 µM) |  |  | 5.7
19 | CCNC(=O)Nc1nc2cc(-c3cccnc3)cc(C3CCCO3)c2[nH]1 (racemic) | 4 |  | 0.25 (≈ 0.711 µM) | 1 (≈ 2.85 µM) | 0.125 (≈ 0.356 µM) |  |  | 
20 | CCNC(=O)Nc1nc2cc(-c3cncnc3)cc(C3CCCO3)c2[nH]1 (racemic) | 2 |  | 0.5 (≈ 1.42 µM) | 1 (≈ 2.84 µM) | 0.125 (≈ 0.355 µM) |  | 1 (≈ 2.84 µM) | 10.5
21 | CCNC(=O)Nc1nc2cc(-c3ccn(C)c(=O)c3)cc(C3CCCO3)c2[nH]1 (racemic) | 0.75 |  | 0.25 (≈ 0.655 µM) | 0.75 (≈ 1.97 µM) | 0.016 (≈ 0.0419 µM) |  | 0.25 (≈ 0.655 µM) | 
22 | CCNC(=O)Nc1nc2cc(-c3cc(C)n(Cc4ccccn4)c(=O)c3)cc(C3CCCO3)c2[nH]1 (racemic) | 0.25 |  | 0.125 (≈ 0.265 µM) | 0.125 (≈ 0.265 µM) | 0.008 (≈ 0.0169 µM) |  | 0.25 (≈ 0.529 µM) | 
23 | CCNC(=O)Nc1nc2cc(-c3ccc(C(C)(C)O)nc3)cc(C3CCCO3)c2[nH]1 (racemic) | 2 |  | 0.25 (≈ 0.611 µM) | 0.5 (≈ 1.22 µM) | 0.063 (≈ 0.154 µM) |  | 1 (≈ 2.44 µM) | 2.6
24 | CCNC(=O)Nc1nc2cc(-c3cnc(C(C)(C)O)nc3)cc(C3CCCO3)c2[nH]1 (racemic) | 0.5 |  | 0.25 (≈ 0.609 µM) | 0.25 (≈ 0.609 µM) | 0.032 (≈ 0.078 µM) |  | 0.5 (≈ 1.22 µM) | 5.5
25 | CCNC(=O)Nc1nc2cc(-c3cnc(C(C)(C)O)nc3)c(F)c(C3CCCO3)c2[nH]1 (racemic) | 0.5 |  | 0.125 (≈ 0.292 µM) | 0.063 (≈ 0.147 µM) | 0.032 (≈ 0.0747 µM) |  | 0.5 (≈ 1.17 µM) | 
